{"data": "Published values pooled from the literature", "organism": "Staphylococcus aureus", "observed": "microbial growth"}
{"Structure (SMILES)": "COc1cccc(OC)c1C(=O)N[C@@H]1C(=O)N2[C@@H]1SC(C)(C)[C@@H]2C(=O)O", "strain": "156", "notes": "clinical isolate", "MIC": "25 µM"}
{"Structure (SMILES)": "O=C(O)c1cn(C2CC2)c2cc(N3CCNCC3)c(F)cc2c1=O", "technique": "broth dilution", "strain": "ATCC6538", "MIC": "0.24 µg/mL"}
{"Structure (SMILES)": "Cc1ccc2nc(-c3ccc(N(C)C)cc3)[nH]c2c1", "technique": "broth dilution", "strain": "ATCC29213 MSSA", "MIC": "64 µg/mL"}
{"Structure (SMILES)": "COc1cc2nccc(Oc3ccc(NC(=O)NC4CC4)c(Cl)c3)c2cc1C(N)=O", "strain": "NCTC8325", "MIC": "> 30 µM"}
{"Structure (SMILES)": "COc1c(C)c(OC(=O)c2ccc(C)cc2)c(C)c(O)c1C(=O)/C=C/c1ccccc1", "technique": "broth dilution", "strain": "ATCC25923", "MIC": "5000 µg/mL"}
{"Structure (SMILES)": "O=C(O)CN1C(=O)/C(=C/c2c3ccccc3c(-c3ccc(N(c4ccccc4)c4ccccc4)cc3)c3ccccc23)NC1=S", "technique": "broth dilution", "strain": "ATCC25923", "MIC": "> 1000 µg/mL"}
{"Structure (SMILES)": "C[C@@H]1[C@H](O)[C@@H](C)/C=C/C=C/C=C/C=C/C=C/C=C/C=C/[C@H](O[C@@H]2O[C@H](C)[C@@H](O)[C@H](N)[C@@H]2O)C[C@@H]2O[C@](O)(C[C@@H](O)C[C@@H](O)[C@H](O)CC[C@@H](O)C[C@@H](O)CC(=O)O[C@H]1C)C[C@H](O)[C@H]2C(=O)O", "technique": "broth dilution", "strain": "MB2865", "MIC": "> 128 µg/mL"}
{"Structure (SMILES)": "Cc1nc(Nc2ncc(C(=O)Nc3c(C)cccc3Cl)s2)cc(N2CCN(CCO)CC2)n1", "strain": "NCTC8325", "MIC": "> 30 µM"}
{"Structure (SMILES)": "CCOC(=O)/C(C#N)=C(\\O)c1ccc(NC(=O)c2cccs2)cc1", "MIC": "> 128 µg/mL"}
{"Structure (SMILES)": "COc1cccc(OC)c1C(=O)N[C@@H]1C(=O)N2[C@@H]1SC(C)(C)[C@@H]2C(=O)O", "technique": "broth dilution", "strain": "ATCCBAA44", "MIC": "1020 µg/mL"}
{"Structure (SMILES)": "C=CCn1c(-c2ccc(Cl)cc2)nc2ccccc21", "technique": "broth dilution", "strain": "ATCC29213 MSSA", "MIC": "64 µg/mL"}
{"Structure (SMILES)": "COc1cc(C(=O)Nc2ccc(C(=O)N[C@@H](CC(N)=O)C(=O)Nc3ccc(C(=O)Nc4ccc(C(=O)Nc5ccc(C(=O)O)cc5)c(O)c4OC(C)C)cc3)cc2)ccc1C#N", "strain": "ATCC29213", "MIC": "> 64 µg/mL"}
{"Structure (SMILES)": "C/C=C(\\C)c1cc(O)c(C)c(OC(=O)c2c(C)cc(O)c(Cl)c2O)c1", "strain": "MRSA", "MIC": "8 µg/mL"}
{"Structure (SMILES)": "FC(F)c1nc2ccccc2n1-c1nc(N2CCOCC2)nc(N2CCOCC2)n1", "strain": "NCTC8325", "MIC": "> 30 µM"}
{"Structure (SMILES)": "Cc1ccc2nc(-c3cccc(O)c3)[nH]c2c1", "technique": "broth dilution", "strain": "ATCC29213 MSSA", "MIC": "32 µg/mL"}
{"Structure (SMILES)": "Cc1ccc(Nc2nccc(N(C)c3ccc4c(C)n(C)nc4c3)n2)cc1S(N)(=O)=O", "strain": "NCTC8325", "MIC": "> 30 µM"}
{"Structure (SMILES)": "CC(C)Oc1c(NC(=O)c2ccc(NC(=O)[C@H](CC(N)=O)NC(=O)c3ccc(NC(=O)C(C)Sc4ccc(C#N)cc4)cc3)cc2)ccc(C(=O)Nc2ccc(C(=O)O)cc2)c1O (stereo partly drawn)", "strain": "ATCC29213", "MIC": "> 64 µg/mL"}
{"Structure (SMILES)": "Cn1cnc(-c2cc3nccc(Oc4ccc(NC(=S)NC(=O)Cc5ccccc5)cc4F)c3s2)c1", "strain": "NCTC8325", "MIC": "> 30 µM"}
{"Structure (SMILES)": "CC1(C)S[C@@H]2[C@H](NC(=O)COc3ccccc3)C(=O)N2[C@H]1C(=O)O", "technique": "broth dilution", "strain": "ATCC25923", "time": "18 h", "MIC": "2 µg/mL"}
{"Structure (SMILES)": "CO[C@H]1/C=C/O[C@@]2(C)Oc3c(C)c(O)c4c(O)c(c(/C=N/N5CCN(C)CC5)c(O)c4c3C2=O)NC(=O)/C(C)=C\\C=C\\[C@H](C)[C@H](O)[C@@H](C)[C@@H](O)[C@@H](C)[C@H](OC(C)=O)[C@@H]1C", "strain": "NCTC8325", "MIC": "0.009 to 0.018 µM"}
{"Structure (SMILES)": "CC(=O)NC[C@H]1CN(c2ccc(N3CCOCC3)c(F)c2)C(=O)O1", "technique": "broth dilution", "strain": "MRSA NRS383 USA200", "notes": "drug-resistant strain", "MIC": "2 µg/mL"}
